Assay results reported in ChEMBL document CHEMBL4334446, “Evaluating the effects of fluorine on biological properties and metabolic stability of some antitubulin 3-substituted 7-phenyl-pyrroloquinolinones” (Eur J Med Chem, 2019).

What was measured:
HT-29 = assay: Growth inhibition of human HT-29 cells incubated for 72 hrs by MTT assay; assay type: functional; details: HT-29, 72 h
[1] = Metabolic stability in human liver microsomes at 10 uM incubated for 15 mins in presence of NADPH and non-selective CYP inhibitor quercetin by HPLC analysis; assay type: ADME, Microsome; details: 0.25 h
Procedure, shortened: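 Compound (10 µM) was incubated 0 and 15 min at 37 °C with pooled HLMs and 1 mM NADPH in 0.1 M KH2PO4 pH 7.4, with or without 100 µM quercetin. Parent remaining was measured by HPLC-fluorescence relative to 0 min; mean ± SD, n = 3.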

[2] = Selectivity ratio of GI50 for PHA-stimulated human PBL cells to GI50 for human Jurkat cells incubated for 72 hrs by MTT assay
Procedure, shortened: (§1)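 Leukemia cells (CEM, DND-41, Jurkat) were grown in RPMI-1640 at 8×10³ cells/well and left 18 h. Donor PBL were gradient-separated, held overnight, and non-adherent cells set at 5×10^5 cells/mL with 2.5 µg/mL PHA. Both were exposed 72 h at 37 °C to graded compound concentrations, read by MTT. The ratio is PBL GI50 over leukemia GI50.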

[3] = Selectivity ratio of GI50 for human PBL cells to GI50 for human DND41 cells incubated for 72 hrs by MTT assay
Procedure, shortened: as §1, with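 “overnight in RPMI-1640/10% FBS,” for “overnight,”, “without PHA (resting).” for “with 2.5 µg/mL PHA.”, “h” for “h at 37 °C”, “graded” for “graded compound”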

HeLa = assay: Growth inhibition of human HeLa cells incubated for 72 hrs by MTT assay; assay type: functional
[4] = Growth inhibition of PHA-stimulated human PBL cells incubated for 72 hrs by MTT assay; assay type: cell-based; details: PHA-stimulated PBL cells (peripheral blood lymphocytes)
Procedure, shortened: (§2)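 PBL from healthy donors were isolated on a Lymphoprep gradient, held overnight in RPMI-1640 with 10% FBS, and the non-adherent cells resuspended at 5 × 10^5 cells/mL. Proliferating cultures got 2.5 µg/mL PHA; resting cultures got none. Compound was added at several concentrations for 72 h and viability read by MTT. GI50 reported as mean ± SEM of three experiments.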

[5] = Selectivity ratio of GI50 for PHA-stimulated human PBL cells to GI50 for human DND41 cells incubated for 72 hrs by MTT assay; procedure, shortened: as §1
CCRF-CEM = assay: Growth inhibition of human CEM cells incubated for 72 hrs by MTT assay; assay type: functional
Procedure, shortened: (§3)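 Leukemia lines were grown in RPMI-1640; the CEM^Vbl-100 medium also contained 100 ng/mL vinblastine. Cells were seeded at 8 × 10³ per well and left 18 h at 37 °C, 5% CO2. Medium was then replaced with fresh medium holding graded compound concentrations (DMSO stocks), in triplicate, for 72 h. Viability was read by MTT, and GI50 = concentration inhibiting proliferation 50%.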

[6] = Selectivity ratio of GI50 for human PBL cells to GI50 for human CEM cells incubated for 72 hrs by MTT assay; assay type: functional
Procedure, shortened: as §1, with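 “overnight in RPMI-1640/10% FBS,” for “overnight,”, “without PHA (resting).” for “with 2.5 µg/mL PHA.”, “h” for “h at 37 °C”, “graded” for “graded compound”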

A-375 = assay: Growth inhibition of human A375 cells incubated for 72 hrs by MTT assay; assay type: functional; details: A-375, 72 h
[7] = Growth inhibition of human PBL cells incubated for 72 hrs by MTT assay; assay type: cell-based; details: PBL cells (peripheral blood lymphocytes); procedure, shortened: as §2
[8] = Metabolic stability in human liver microsomes assessed as half life at 10 uM incubated for 30 mins in presence of NADPH by HPLC analysis; assay type: ADME, Microsome
Procedure, shortened: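 Compound (10 µM) was incubated at 37 °C with 0.5 mg/mL pooled HLMs and 1 mM NADPH in 0.1 M KH2PO4 pH 7.4, sampled at 0, 2, 5, 15 and 30 min. Controls without NADPH, or buffer only, ran 0 and 30 min. Parent was quantified by HPLC-fluorescence as % of the 0 min level, n = 3. t1/2 = 0.693/k, with k from regression of ln % remaining versus time.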

MDA-MB-468 = assay: Growth inhibition of human MDA-MB-468 cells incubated for 72 hrs by MTT assay; assay type: functional; details: MDA-MB-468, 72 h
RS4-11 = assay: Growth inhibition of human RS4:11 cells incubated for 72 hrs by MTT assay; assay type: functional; details: RS4-11, 72 h; procedure, shortened: as §3
A2058 = assay: Growth inhibition of human A2058 cells incubated for 72 hrs by MTT assay; assay type: functional; details: A2058, 72 h
[9] = Time-dependent metabolic stability in human liver microsomes at 10 uM incubated for 30 mins in presence of NADPH by HPLC analysis; assay type: ADME, Microsome; details: 0.5 h
Procedure, shortened: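 Pooled mixed-gender HLMs (0.5 mg/mL) plus 1 mM NADPH in 0.1 M KH₂PO₄ pH 7.4, compound 10 μM final, 37 °C. Reaction started with microsomes after 3-min equilibration. Stopped with ice-cold acetonitrile at 0, 2, 5, 15, 30 min, then HPLC-fluorescence of supernatant. Percent remaining vs 0 min (mean ± SD, n = 3). Half-life = 0.693/k from linear regression of Ln % remaining vs time.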

[10] = Stability in phosphate buffer at pH 7.4 at 10 uM incubated for 30 mins by HPLC analysis; assay type: physicochemical; details: pH 7.4, 0.5 h
Procedure, shortened: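 No microsomes or NADPH: compound (10 μM final) held in 0.1 M KH₂PO₄ pH 7.4 at 37 °C. Samples taken at 0 and 30 min, quenched with ice-cold acetonitrile, centrifuged, analysed by HPLC with fluorescence detection. Percent parent remaining relative to 0 min; mean ± SD, n = 3.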

[11] = Growth inhibition of multidrug-resistant human CEM/VBL100 cells incubated for 72 hrs by MTT assay; assay type: functional; details: CEM/VBL100, 72 h; procedure, shortened: as §3
[12] = Selectivity ratio of GI50 for human PBL cells to GI50 for human Jurkat cells incubated for 72 hrs by MTT assay
Procedure, shortened: as §1, with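 “overnight in RPMI-1640/10% FBS,” for “overnight,”, “without PHA (resting).” for “with 2.5 µg/mL PHA.”, “h” for “h at 37 °C”, “graded” for “graded compound”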

HL-60 = assay: Growth inhibition of human HL60 cells incubated for 72 hrs by MTT assay; assay type: functional; details: HL-60, 72 h; procedure, shortened: as §3
Tubulin (Bos taurus) = Tubulin (Bos taurus) (UniProt Q6B856+Q862L2+Q862F3); assay: Inhibition of [3H]colchicine binding to bovine brain tubulin at 5 uM relative to control
Procedure, shortened: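 Bovine brain tubulin at 1 µM was incubated with 5 µM [3H]colchicine and the test compound at 5 µM. Inhibition of colchicine binding was measured relative to a control.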

MDA-MB-231 = assay: Growth inhibition of human MDA-MB-231 cells incubated for 72 hrs by MTT assay; assay type: functional; details: MDA-MB-231, 72 h
MCF7 = assay: Growth inhibition of human MCF7 cells incubated for 72 hrs by MTT assay; assay type: functional; details: MCF7, 72 h
[13] = Selectivity ratio of GI50 for PHA-stimulated human PBL cells to GI50 for human CEM cells incubated for 72 hrs by MTT assay; procedure, shortened: as §1
Tubulin = Tubulin (Bos taurus, UniProt Q6B856+Q862L2+Q862F3); assay: Inhibition of bovine brain tubulin polymerization preincubated for 15 mins followed by GTP addition and measured for 20 mins by turbidimetry-based spectrophotometric method
Procedure, shortened: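 Bovine brain tubulin (10 µM) was preincubated with varying compound concentrations in 0.8 M monosodium glutamate, pH 6.6, for 15 min at 30 °C, then cooled to 0 °C. GTP was added to 0.4 mM final and the mix warmed to 30 °C. Turbidity was followed at 350 nm. IC50 = concentration inhibiting extent of assembly 50% after 20 min.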

[14] = Growth inhibition of human DND41 cells incubated for 72 hrs by MTT assay; assay type: functional; details: DND41, 72 h; procedure, shortened: as §3
[15] = Metabolic stability in human liver microsomes at 10 uM incubated for 30 mins in phosphate buffer at pH 7.4 by HPLC analysis; assay type: ADME, Microsome; details: pH 7.4, 0.5 h
Procedure, shortened: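 Test compound (10 μM, final) incubated at 37 °C with pooled mixed-gender HLMs (0.5 mg/mL) in 0.1 M KH₂PO₄ pH 7.4 without NADPH. Sampled at 0 and 30 min, quenched with ice-cold acetonitrile, centrifuged, supernatant analysed by HPLC with fluorescence detection (ex 344/em 493 nm). Percent remaining calculated from peak area relative to 0 min; mean ± SD, n = 3.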

Jurkat = assay: Growth inhibition of human Jurkat cells incubated for 72 hrs by MTT assay; assay type: functional; procedure, shortened: as §3
[16] = Metabolic stability in human liver microsomes assessed as parent compound decline at 10 uM incubated for 60 mins in absence of NADPH by HPLC analysis; assay type: ADME, Microsome; details: read-out: Drug degradation
Procedure, shortened: (§4)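 Compound (10 µM) was incubated 0 or 60 min at 37 °C with pooled HLMs (1 mg/mL), with or without 1 mM NADPH, or in buffer only (0.1 M KH2PO4 pH 7.4). Reactions were stopped with ice-cold acetonitrile. Remaining parent was measured by HPLC-fluorescence relative to 0 min; mean ± SD, n = 3.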

[17] = Metabolic stability in human liver microsomes assessed as parent compound decline at 10 uM incubated for 60 mins in presence of NADPH by HPLC analysis; assay type: ADME, Microsome; details: read-out: Drug degradation; procedure, shortened: as §4

SMILES	GI50 (HT-29)	Stability [1]	GI50 (HeLa)	GI50 (CCRF-CEM)	GI50 (A-375)	GI50 (MDA-MB-468)	GI50 (RS4-11)	GI50 (HL-60)	inhibition (Tubulin (Bos taurus))	GI50 (MDA-MB-231)	GI50 (MCF7)	IC50 (Tubulin)	GI50 (Jurkat)	RatioGI50 [2]	RatioGI50 [3]	GI50 at 72 h [4]	RatioGI50 [5]	RatioGI50 [6]	GI50 (A2058)	GI50 [14]	other results
CCn1ccc2c3c(=O)cc(-c4cccc(F)c4)[nH]c3ccc21	0.9 nM	Stable	0.7 nM	2.2 nM	11.4 nM	15 nM	0.07 nM	0.08 nM	83%	69 nM	52.7 nM	780 to 840 nM	0.11 nM	10000 - 30000	10000 - 30000	10800 nM	10000 - 30000	10000 - 30000	3.5 nM	0.13 nM	GI50 at 72 h [7]: 31300 nM; half-life at 10 µM [8]: 11.8 min; Stability [9]: Unstable; Stability [10]: Stable; GI50 [11]: 0.8 nM; RatioGI50 [12]: 10000 - 30000; RatioGI50 [13]: 10000 - 30000; Stability [15]: Stable
O=C(c1ccccc1)n1ccc2c3c(=O)cc(-c4ccccc4)[nH]c3ccc21	0.1 nM		0.2 nM	2.5 nM			0.3 nM	2 nM			0.2 nM		16 nM	10000 - 30000	10000 - 30000	2700 nM	10000 - 30000	10000 - 30000			metabolised at 1 h, 10 µM [16]: 20%; metabolised at 1 h, 10 µM [17]: 20%; GI50 at 72 h [7]: > 100000 nM; GI50 [11]: 3.1 nM; RatioGI50 [12]: 10000 - 30000; RatioGI50 [13]: 10000 - 30000
CCn1ccc2c3c(=O)cc(-c4ccc(F)cc4)[nH]c3ccc21	447 nM	Stable	340 nM		69.8 nM	43 nM	293 nM	1440 nM	12%	206 nM	51.3 nM	3700 nM	334 nM						1180 nM	477 nM	half-life at 10 µM [8]: 10.6 min; Stability [9]: Unstable; Stability [10]: Stable; Stability [15]: Stable

Continued, in another order:

GI50 (HT-29)	Stability [1]	GI50 (HeLa)	GI50 (CCRF-CEM)	GI50 (A-375)	GI50 (MDA-MB-468)	GI50 (RS4-11)	GI50 (HL-60)	inhibition (Tubulin (Bos taurus))	GI50 (MDA-MB-231)	GI50 (MCF7)	IC50 (Tubulin)	GI50 (Jurkat)	SMILES	RatioGI50 [2]	RatioGI50 [3]	GI50 at 72 h [4]	RatioGI50 [5]	RatioGI50 [6]	GI50 (A2058)	GI50 [14]	other results
26.6 nM		9.3 nM		332 nM	70 nM	120 nM	276 nM	34%	3030 nM	1080 nM	1300 nM	53.7 nM	O=C(c1ccccc1F)n1ccc2c3c(=O)cc(-c4ccccc4)[nH]c3ccc21						322 nM	240 nM	metabolised at 1 h, 10 µM [16]: 20%; metabolised at 1 h, 10 µM [17]: 20%
216 nM		501 nM		2550 nM	1320 nM	697 nM	2310 nM		5590 nM	3460 nM		324 nM	O=C(Oc1cc(-c2ccccc2)nc2ccc3[nH]ccc3c12)c1ccccc1F						1490 nM	2420 nM	
